S1P4 antag: blocks the human S1P4 receptor; O95977; S1P4-expressing cells, antagonist mode, reporter read-out; inhibition, % at 4.98 µM; 220,000 tested, 0.26% active; AID 1510; in the data active means inhibition above about 29%;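 further: 0% = wells stimulated with agonist and 100% = vehicle wells without agonist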
NPY1 pot ag: human NPY-Y1 potentiation or agonism, primary screen; P25929; NPY-Y1 expressing cells, potentiator/agonist activation; activation, % at 3.6 µM; 220,000 tested, 0.37% active; AID 1304; in the data active means activation above about 33%, passing the limit was not always enough;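 further: cells stimulated with NPY at EC10 then isoproterenol at EC100; 0% = low agonist plus stimulus and 100% = saturating agonist plus stimulus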
S1P4 ag: agonists of human S1P4 receptor; S1P4-expressing cell line, agonist reporter assay; 220,000 tested, 0.35% active; activation, % at 4.98 µM; O95977; in the data active means activation above about 11%;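 further: 0% = DMSO vehicle and 100% = reference agonist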
NPY Y1 blocker: blocks the human neuropeptide Y Y1 receptor; inhibition, % at 3.6 µM; HEK293-CNG Y1 cells, membrane potential fluorescence; NPY at EC95, then isoproterenol; 200,000 tested, 1% active;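 active means inhibition above the campaign mean inhibition of all tested compounds plus 3 SD, cut at about 20% in these data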;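 further: 0% = DMSO wells given NPY plus isoproterenol and 100% = isoproterenol alone without NPY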
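Test system: HEK293 cells co-expressing NPY Y1 receptor and cyclic-nucleotide gated channel; Also added: NPY (25 nM), isoproterenol (1 µM), Ro 20-1724 (25 µM); Compound dosing: one concentration, 3.6 µM, in 0.4% DMSO; Timing: dye 3 h, compound 60 min room temperature, stimulation 45 min; Technique: Membrane-potential fluorescent dye readout.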
NPY2 pot ag: potentiates or activates human NPY-Y2 receptor; P49146; cells expressing NPY-Y2, potentiator/agonist read-out; activation, % at 3.6 µM; 220,000 tested, 0.45% active; AID 1359; in the data active means activation above about 27%;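 further: cells stimulated with NPY near EC25 plus isoproterenol at EC100; 0% = vehicle plus submaximal agonist and 100% = vehicle plus saturating agonist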
Target sequence (P49146 whole entry, looked up): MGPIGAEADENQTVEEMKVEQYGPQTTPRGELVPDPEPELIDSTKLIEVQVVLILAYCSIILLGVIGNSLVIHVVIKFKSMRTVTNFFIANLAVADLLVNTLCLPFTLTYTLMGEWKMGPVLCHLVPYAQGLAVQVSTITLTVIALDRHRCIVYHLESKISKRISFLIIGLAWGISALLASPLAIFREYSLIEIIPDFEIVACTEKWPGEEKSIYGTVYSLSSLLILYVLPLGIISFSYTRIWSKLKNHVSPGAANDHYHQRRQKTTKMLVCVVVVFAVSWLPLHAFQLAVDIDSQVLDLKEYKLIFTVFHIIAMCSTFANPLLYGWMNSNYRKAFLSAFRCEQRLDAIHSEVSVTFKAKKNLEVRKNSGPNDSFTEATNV
NPY-Y2 antag: antagonists of human neuropeptide Y receptor Y2 | NPY-Y2 expressing cells, antagonist mode | P49146 | inhibition, % at 2.7 µM | 140,000 tested, 0.99% active | AID 793; in the data active means inhibition above about 17%;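 further: 0% = vehicle with agonist challenge and 100% = reference antagonist with challenge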
S1P4 ag conf: human S1P4 agonism, confirmation; shares compounds with S1P4 ag; S1P4 agonist cell-based reporter assay; activation, % at 4.98 µM; 740 tested, 7% active; AID 1523; in the data active means activation above about 12%;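 further: 0% = vehicle and 100% = full reference agonist response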
S1P1 agonist: activates human S1P1, counter-screen for S1P4 agonists | shares compounds with S1P4 ag | S1P1 agonist cell-based assay, activation | activation, % at 4.98 µM | 740 tested, 4% active | AID 1563; in the data active means activation above about 21%;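 further: 0% = vehicle wells and 100% = reference agonist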
Target sequence (P21453 whole entry, looked up): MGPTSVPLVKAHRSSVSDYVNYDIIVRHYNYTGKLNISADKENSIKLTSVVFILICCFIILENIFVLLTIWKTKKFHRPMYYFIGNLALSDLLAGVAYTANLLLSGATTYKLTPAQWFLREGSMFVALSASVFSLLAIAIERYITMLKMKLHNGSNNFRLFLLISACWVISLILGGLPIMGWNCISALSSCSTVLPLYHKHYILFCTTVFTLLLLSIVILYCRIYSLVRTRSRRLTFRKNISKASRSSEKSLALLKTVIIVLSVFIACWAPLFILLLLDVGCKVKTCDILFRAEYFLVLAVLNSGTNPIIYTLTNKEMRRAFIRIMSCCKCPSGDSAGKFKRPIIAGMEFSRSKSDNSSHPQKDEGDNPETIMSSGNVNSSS
Numbers without * were called inactive; x = no result given. This is a sample that favours compounds with a hit; in the whole collection about 2.4% have one here.

SMILES | S1P4 antag | NPY1 pot ag | S1P4 ag | NPY Y1 blocker | NPY2 pot ag | NPY-Y2 antag | S1P4 ag conf | S1P1 agonist
COc1ccccc1-n1c(SCC(N)=O)nnc1-c1ccc(S(=O)(=O)N2CCCCC2)cc1 | -7.8 | -6.3 | 22.9* | -3.1 | 16.0 | 0.5 | -1.7 | -6.6
COc1ccc2cc(C(N)=O)c(=Nc3ccc(C)cc3)oc2c1 | -9.9 | -9.8 | -2.2 | 2.6 | -8.1 | x | x | x
COc1ccc(CNC(=O)c2sc3nc4c(c(C(F)(F)F)c3c2N)CCC4)cc1 | -15.8 | -14.5 | 195.9* | -1.1 | -5.0 | 1.2 | -1.9 | -8.5
C/C(Cc1ccccc1)=N/NC(=O)CCCC(=O)N/N=C(/C)Cc1ccccc1 | -7.1 | 8.5 | 1.1 | 1.7 | 0.2 | x | x | x
Cc1nc2c(C(=O)N3CCCC3)cnn2c(C)c1Cc1c(F)cccc1Cl | -7.2 | 6.3 | -0.4 | 4.7 | -1.7 | 3.8 | x | x
O=C(CSc1nnc(-c2cccs2)n1Cc1ccccc1)NCc1ccc2c(c1)OCO2 | -5.7 | -7.8 | -0.6 | 3.7 | -6.1 | 3.6 | x | x
Cc1ccc2c(c1)/C(=N/OS(=O)(=O)c1ccccc1)CCS2 | -13.6 | 8.2 | 0.3 | 0.6 | 7.0 | 2.2 | x | x
Cc1ccc(Nc2c(-c3ccc(C)o3)nc3ncccn23)cc1 | 2.5 | 6.5 | 11.0* | x | -4.7 | x | -0.7 | 1.5
COc1ccc(S(=O)(=O)N2c3ccccc3OCC2C)cc1 (configuration not stated) | 9.7 | 3.8 | 15.2* | 11.7 | -5.1 | x | -1.6 | -16.9
Cc1ccc(/C=C/C(=O)NCc2ccc(S(N)(=O)=O)cc2)o1 | 10.7 | 14.8 | 11.6* | 0.2 | 10.4 | x | -1.6 | -2.0
Nc1n[nH]c2cc(=O)n(-c3cccc(C(F)(F)F)c3)nc12 | -21.1 | -16.9 | 65.2* | -2.0 | -3.7 | x | -1.9 | -7.1
Cc1ccc(N=Cc2nc(-c3ccc(C)cc3)oc2O)cc1 | -0.4 | -13.2 | 15.0* | 9.2 | -6.0 | x | -1.4 | -3.7
O=S(=O)(NC1CCCC1)c1ccc(S(=O)(=O)NC2CCCC2)cc1 | -12.8 | 13.3 | 1.8 | -5.2 | 25.6 | -0.1 | x | x
COCCNC(=O)Cn1c(=O)n(CCCCCC(=O)Nc2ccccc2)c(=O)c2sccc21 | 0.7 | 10.8 | 21.1* | 0.7 | 5.8 | 0.0 | -2.1 | -3.1
CCC(C)[C@H](NC(=O)OC(C)(C)C)C(=O)N/N=C/c1ccc2cc(OC)ccc2n1 (some centres not stated) | -1.7 | -4.4 | 89.7* | 5.1 | 1.4 | 3.3 | -2.3 | -12.0
O=C(Nc1ccc(SC(F)F)cc1)c1cccc2nc3ccccc3nc12 | -14.1 | 2.6 | 1.1 | 3.4 | -13.1 | -0.5 | x | x
Cc1ccc(CCC(=O)Nc2ccccc2F)s1 | -7.7 | -6.4 | 185.3* | 7.0 | -9.2 | x | -2.3 | -2.6
CCOC(=O)c1c(-n2c(C)cc(C=O)c2C)sc2c1CCCC2 | -11.8 | 29.1 | 16.1* | 0.4 | 9.7 | 3.8 | 21.1* | -7.4
Cc1ccc(SCc2ccc(C(=O)N3CCCCC3)cc2)cc1 | 1.2 | 5.2 | -0.5 | 2.1 | -10.6 | x | x | x
COc1ccc(OC)c(S(=O)(=O)NC(N)=NCCc2ccccc2OC)c1 | 2.3 | 2.0 | 23.1* | 3.3 | -7.1 | x | -1.4 | -5.4
Cn1cc(CN2CC3C[C@@H]4CC2C[C@H](C3)C4)c(-c2ccc3c(c2)OCCO3)n1 | 6.5 | 4.4 | 0.8 | -7.7 | 2.4 | x | x | x
O=c1cc(CSc2nc(NCc3ccccc3)c3ccccc3n2)nc2ccc(Cl)cn12 | -18.0 | 3.2 | 28.4* | 5.2 | -16.0 | 7.0 | -2.3 | -4.1
COc1ccc(COc2cc(-c3cccc(OC)c3)nc3ccc(NC(=O)c4ccccc4)cc23)cc1 | -5.1 | -26.8 | 0.1 | -2.1 | 5.3 | 5.6 | x | x
CSc1nnc(C)c(=O)n1COC(=O)c1ccc(S(=O)(=O)N2CCOCC2)cc1 | -16.8 | 12.3 | -0.6 | -1.2 | 0.1 | 1.9 | x | x
CCc1ccc(NC(=O)c2cc(C)on2)cc1 | -14.9 | 0.8 | 0.3 | -1.7 | -5.0 | 0.3 | x | x
SMILES | S1P4 antag | NPY1 pot ag | S1P4 ag | NPY Y1 blocker | NPY2 pot ag | NPY-Y2 antag | S1P4 ag conf | S1P1 agonist
CC(C)NC(=O)C1CCN(C(=O)c2cc3sccc3n2Cc2ccc(F)cc2)CC1 | 1.7 | 29.1 | 16.0* | -6.8 | 16.9 | -0.4 | 0.3 | 6.9
C=CCc1ccccc1OCC(=O)O | -6.7 | 4.6 | -1.1 | x | -17.2 | x | x | x
Cc1ccc(C(=O)N/C(=C\c2cn(-c3ccccc3)nc2-c2ccccc2)C(=O)N2CCOCC2)cc1 | -19.4 | 1.1 | 1.2 | -1.2 | -7.8 | -0.8 | x | x
O=S(=O)(c1cccc(NC(=S)N2CCN(c3ccc(F)cc3)CC2)c1)C(F)F | -6.7 | 8.8 | 2.5 | -9.6 | 8.8 | -2.4 | x | x
NC(Cc1ccc(O)c([N+](=O)[O-])c1)C(=O)O (configuration not stated) | -21.9 | -2.4 | 0.4 | 0.7 | -5.7 | 3.6 | x | x
Cc1ccc(S(=O)(=O)N(C)C)cc1-n1c(SCC(=O)Nc2ccc(F)cc2)nc2ccccc2c1=O | -13.1 | -15.4 | 11.0* | 9.7 | -1.1 | 3.9 | -2.1 | 1.1
Cc1ccc(C(N)=S)c(C)c1 | 4.4 | 6.1 | 17.1* | 5.4 | -9.8 | 1.7 | -2.3 | 1.2
CCOC(=O)Cn1c(=O)oc2cc(S(=O)(=O)NCCc3ccc(C)cc3)ccc21 | -13.4 | -10.0 | 2.1 | 2.8 | -13.2 | 13.4 | x | x
COc1ccc(Cn2ccnc2)cc1[N+](=O)[O-] | -17.2 | -23.0 | 12.3* | 0.5 | -11.8 | 1.7 | -2.3 | -2.2
COc1ccc(-c2nnc(SCC(=O)N3CCCCC3)o2)cc1OC | -21.7 | 13.5 | 1.5 | 2.9 | 11.0 | 1.0 | x | x
O=S(=O)(NC1CCCCC1Nc1ccccc1)c1ccccc1 (configuration not stated) | -11.7 | 2.2 | 15.5* | 0.8 | 2.5 | 3.8 | -1.7 | 2.9
CCOC(=O)c1cn(CC)c2cc(N3CCOCC3)c(F)cc2c1=O | -5.5 | 1.2 | 13.7* | -2.8 | 7.2 | -2.0 | -1.8 | -3.5
COc1ccc(S(=O)(=O)Nc2cccc(N(C)S(C)(=O)=O)c2)cc1Br | -7.9 | 5.3 | 11.4* | -9.9 | 18.5 | -0.4 | -1.2 | 9.4
COCCNC(=O)c1ccccc1NC(=O)Cc1ccccc1[N+](=O)[O-] | -0.5 | 5.5 | 234.7* | 0.7 | -3.8 | x | -2.9 | -6.8
CCOc1ccc(C(CC(=O)O)NC(=O)COc2ccccc2)cc1OC (configuration not stated) | -19.5 | -0.2 | 43.8* | -0.3 | 3.9 | x | -2.7 | -8.3
c1ccc2c(c1)nc(N1CCCCC1)c1ccccc12 | -10.7 | -22.7 | -2.3 | x | -44.2 | x | x | x
